Experimental data: ChEMBL document CHEMBL1130979, “Synthesis, X-ray crystal structure, and biological activity of FR186054, a novel, potent, orally active inhibitor of acyl-CoA:cholesterol O-acyltransferase (ACAT) bearing a pyrazole ring” (Bioorg Med Chem Lett, 1998)

Key:
Assay type in all cases: functional
Rattus norvegicus [1] = experiment: Hypocholesterolemic activity by administration of gavage in PEG400 as a vehicle in cholesterol-fed rats.; details: po
In short: (§1)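 Male rats (n = 4) made hypercholesterolemic on diet with 1% cholesterol and 0.5% cholic acid for 2 days. Compound then dissolved in PEG400 and given orally by gavage once daily in the evening for 3 days, cholesterol-enriched diet continued. Plasma total cholesterol measured; ED50 = dose lowering plasma total cholesterol by 50% of control.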

Rattus norvegicus [2] = experiment: Hypocholesterolemic activity to reduce plasma total cholesterol level by 50% after dietary administration in cholesterol-fed rats; details: feed or water
In short: (§2)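 Male rats (n = 4) received compound admixed in diet supplemented with 1% cholesterol and 0.5% cholic acid for 7 days. Plasma total cholesterol then measured, percent change vs control calculated. Reported as percent reduction at the dose given or as ED50 (dose lowering total cholesterol by 50%). Significance by unpaired two-tailed Student's t-test.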

Rattus norvegicus [3] = experiment: Percent reduction in total cholesterol at less than 0.1 mg/kg dose; in short: as §2
Rattus norvegicus [4] = experiment: Hypocholesterolemic activity by administration of gavage in PEG400 as a vehicle in cholesterol-fed rats; details: po; in short: as §1
Rattus norvegicus [5] = experiment: Percent reduction in total cholesterol at greater than 1 mg/kg dose; in short: as §2

CSc1cc(C)nc(SC)c1NC(=O)N(Cc1ccccc1)Cc1cccc(-c2cc[nH]n2)c1
ED50 (Rattus norvegicus [1]): 0.44 mg/kg
ED50 (Rattus norvegicus [2]): 0.046 mg/kg

CSc1cc(C)nc(SC)c1NC(=O)N(Cc1ccc(N(C)C)cc1)Cc1cccc(-c2cc[nH]n2)c1
Reduction (Rattus norvegicus [3]): 61%
ED50 (Rattus norvegicus [2]): < 0.1 mg/kg

O=C(Nc1c(F)cc(F)cc1F)N(Cc1ccccc1)Cc1cccc(-c2cc[nH]n2)c1
ED50 (Rattus norvegicus [4]): 8.6 mg/kg
ED50 (Rattus norvegicus [2]): 0.096 mg/kg

CSc1cc(C)nc(SC)c1NC(=O)N(Cc1ccc(F)cc1)Cc1cccc(-c2cc[nH]n2)c1
Reduction (Rattus norvegicus [3]): 66%
ED50 (Rattus norvegicus [2]): < 0.1 mg/kg

Cc1cc(C)c(NC(=O)N(Cc2ccccc2)Cc2cccc(-c3cc[nH]n3)c2)c(C)c1
Reduction (Rattus norvegicus [5]): 36%
ED50 (Rattus norvegicus [2]): > 1 mg/kg

COc1ccc(CN(Cc2cccc(-c3cc[nH]n3)c2)C(=O)Nc2c(SC)cc(C)nc2SC)cc1
Reduction (Rattus norvegicus [3]): 81%
ED50 (Rattus norvegicus [2]): < 0.1 mg/kg

CCCCCCCN(Cc1ccc(CC(C)(C)C)cc1)C(=O)Nc1ccc(F)cc1F [CL-277082]
ED50 (Rattus norvegicus [2]): 5 mg/kg
